Values after ≈ are worked out from the molar mass of the structure shown.
What was measured:
[1] = system: Staphylococcus aureus; assay: Antibacterial activity against Staphylococcus aureus ATCC 25923 assessed as growth inhibition incubated for 18 hrs by broth dilution method; type: functional; conditions: ATCC 25923, 18 h
In short: (§1)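 Broth microdilution following CA-SFM recommendations. Inoculum was 10^5 CFU in Mueller-Hinton broth with two-fold serial drug dilutions. Plates were incubated 18 h at 37 °C. MIC was the lowest concentration giving complete inhibition of visible growth. Values are means, n = 3.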

[2] = system: Candida albicans; assay: Antifungal activity against Candida albicans ATCC 90028 assessed as growth inhibition incubated for 36 hrs by resazurin dye based assay; type: functional; conditions: ATCC 90028, 36 h
In short: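 Yeast was grown 3 days on YPD agar at 30 °C. Colonies were suspended and diluted in YNB broth to 2.5×10^3 CFU/mL, then added to two-fold compound dilutions (0.008–32 μg/mL final), in duplicate. Plates stood 36 h at 35 °C without shaking. Means, n = 2.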

[3] = Hemolytic activity against Sprague-Dawley rat RBC assessed as release of hemoglobin incubated for 1 hr; type: ADME, cell-based, Erythrocyte; conditions: red blood cells (erythrocytes)
In short: (§2)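 Fresh Sprague-Dawley rat erythrocytes were washed in saline and resuspended at 2% v/v. Cells were incubated with compound in DMSO/PBS for 1 h at 37 °C, then centrifuged at 200 g, and supernatant absorbance read at 540 nm. Results were normalised to DMSO/PBS (0%) and 0.1% Triton X-100 (100%). Single-point testing used 50 μM; HC50 came from 10-point curves. Means of three experiments.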

[4] = Hemolytic activity against Sprague-Dawley rat RBC assessed as release of hemoglobin at 50 uM incubated for 1 hr relative to control; type: ADME, cell-based, Erythrocyte; conditions: red blood cells (erythrocytes), read-out: Activity; in short: as §2
[5] = system: Escherichia coli; assay: Antibacterial activity against Escherichia coli ATCC 25922 assessed as growth inhibition incubated for 18 hrs by broth dilution method; type: functional; conditions: ATCC 25922, 18 h; in short: as §1
[6] = system: Pseudomonas aeruginosa; assay: Antibacterial activity against Pseudomonas aeruginosa ATCC 27853 assessed as growth inhibition incubated for 18 hrs by broth dilution method; type: functional; conditions: ATCC 27853, 18 h; in short: as §1
[7] = system: Klebsiella pneumoniae; assay: Antibacterial activity against Klebsiella pneumoniae ATCC 700603 assessed as growth inhibition incubated for 18 hrs by resazurin dye based assay; type: functional; conditions: Klebsiella pneumoniae, 700603, 18 h
In short: (§3)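 Overnight cultures were diluted 40-fold in MHB and grown 1.5–2 h at 37 °C to mid-log phase. Cells were added at 5×10^5 CFU/mL final to two-fold compound dilutions (0.008–32 μg/mL final), in duplicate, for 18 h at 37 °C. Resazurin (0.001% final) was added for 2 h and MIC read by eye. Means, n = 2.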

[8] = system: Cryptococcus neoformans; assay: Antifungal activity against Cryptococcus neoformans ATCC 208821 assessed as growth inhibition incubated for 36 hrs by resazurin dye based assay; type: functional; conditions: ATCC 208821, 36 h
In short: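 Cryptococcus was grown 3 days on YPD agar at 30 °C, suspended, and diluted in YNB broth to 2.5×10^3 CFU/mL. Cells were exposed to 0.008–32 μg/mL compound (final), in duplicate, for 36 h at 35 °C without shaking. Resazurin (0.006% final) was added for a further 3 h. MIC was read from absorbance at OD570–600. Means, n = 2.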

[9] = system: L6; assay: Cytotoxicity against rat L6 cells measured after 72 hrs by alamar blue assay; type: cell-based; conditions: L6, 72 h
In short: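 Rat L6 myoblasts, 4×10^4/well in RPMI 1640 with L-glutamine and 10% FBS, received seven 3-fold dilutions (90 to 0.123 μg/mL) for 72 h. Alamar Blue was added for 2 h and fluorescence read at ex 536/em 588 nm. Podophyllotoxin served as reference. Means, n = 2.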

[10] = Cytotoxicity against human HEK293 cells measured after 20 hrs by resazurin dye based fluorescence assay; type: cell-based
In short: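 HEK293 cells, 5,000/well in DMEM with 10% FBS, were exposed to compound for 20 h at 37 °C, 5% CO2. Resazurin (100 μM final) was added for 3 h, then fluorescence read at ex 560/em 590. Signal was normalised to tamoxifen (74 μg/mL, 0%) and untreated growth (100%), and CC50 came from dose-response fitting. Top dose 32 μg/mL. Means, n = 2.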

[11] = system: Acinetobacter baumannii; assay: Antibacterial activity against Acinetobacter baumannii ATCC 19606 assessed as growth inhibition incubated for 18 hrs by resazurin dye based assay; type: functional; conditions: ATCC 19606 = CIP 70.34 = JCM 6841, 18 h; in short: as §3
[12] = system: Pseudomonas aeruginosa; assay: Potentiation of doxycycline-induced antibacterial activity against Pseudomonas aeruginosa ATCC 27853 assessed as concentration required to restore 2 ug/ml doxycycline activity measured after 18 hrs; type: functional
In short: (§4)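 Inoculum was 5×10^5 CFU in MHB with two-fold serial dilutions of adjuvant plus fixed doxycycline at 2 μg/mL. […] Repeated independently in triplicate.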

[13] = system: Staphylococcus intermedius; assay: Antibacterial activity against Staphylococcus intermedius 1051997 assessed as growth inhibition incubated for 18 hrs by broth dilution method; type: functional; conditions: Staphylococcus intermedius, 1051997, 18 h; in short: as §1
[14] = system: Pseudomonas aeruginosa; assay: Potentiation of nalidixic acid-induced antibacterial activity against Pseudomonas aeruginosa ATCC 27853 assessed as concentration required to restore 2 ug/ml nalidixic acid activity measured after 18 hrs; type: functional
[15] = system: Pseudomonas aeruginosa; assay: Induction of membrane depolarization in Pseudomonas aeruginosa measured after 15 mins by DiSC3(5) dye based spectrofluorometric method; type: functional, organism-based
In short: (§5)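 Bacteria were grown 24 h in MHB at 37 °C, washed in 250 mM sucrose with 5 mM MgSO4, and loaded with 3 μM DiSC3(5) for 1 h at 37 °C. Unbound dye was washed away before compound was added at varied concentrations. Fluorescence was recorded after 15 min on a spectrofluorometer, with pure 3 μM dye as the maximum. CTAB (0.01%) served as positive control.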

[16] = system: Staphylococcus aureus; assay: Induction of membrane depolarization in Staphylococcus aureus measured after 15 mins by DiSC3(5) dye based spectrofluorometric method; type: functional, organism-based; in short: as §5
[17] = system: Acinetobacter baumannii; assay: Potentiation of nalidixic acid-induced antibacterial activity against Acinetobacter baumannii AYE assessed as concentration required to restore 2 ug/ml nalidixic acid activity measured after 18 hrs; type: functional
[18] = system: Acinetobacter baumannii; assay: Potentiation of doxycycline-induced antibacterial activity against Acinetobacter baumannii AYE assessed as concentration required to restore 2 ug/ml doxycycline activity measured after 18 hrs; type: functional; in short: as §4
[19] = system: Pseudomonas aeruginosa; assay: Potentiation of chloramphenicol-induced antibacterial activity against Pseudomonas aeruginosa ATCC 27853 assessed as concentration required to restore 2 ug/ml chloramphenicol activity measured after 18 hrs; type: functional
[20] = system: Klebsiella aerogenes; assay: Disruption of membrane integrity in Enterobacter aerogenes EA289 assessed as increase in beta-lactamase hydrolysis by using chromogenic nitrocefin as substrate by spectrophotometry analysis; type: functional
In short: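 E. aerogenes EA289 was grown in MHB at 37 °C to OD600 0.5, washed in 20 mM potassium phosphate (pH 7.2) with 1 mM MgCl2, and readjusted to OD600 0.5. Cells were exposed to compound at 3.9–250 μM final with nitrocefin at 50 μg/mL final, at room temperature. Hydrolysis was followed as the absorbance rise at 490 nm.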

[21] = system: Klebsiella pneumoniae; assay: Potentiation of doxycycline-induced antibacterial activity against Klebsiella pneumoniae ATCC 13443 assessed as concentration required to restore 2 ug/ml doxycycline activity measured after 18 hrs; type: functional; in short: as §4
[22] = system: Escherichia coli; assay: Potentiation of doxycycline-induced antibacterial activity against Escherichia coli ATCC 25922 assessed as concentration required to restore 2 ug/ml doxycycline activity measured after 18 hrs; type: functional; in short: as §4
[23] = system: Pseudomonas aeruginosa; assay: Disruption of membrane integrity in Pseudomonas aeruginosa PAO1 assessed as increase in extracellular ATP level by luciferin-luciferase reagent based luminescence assay; type: functional, organism-based
In short: (§6)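 Growing bacteria (P. aeruginosa PAO1 or S. aureus) in MHB at 37 °C were mixed 9:1 with compound, at 4× MIC, and vortexed for 1 s. Luciferin-luciferase reagent was added immediately and luminescence read for 5 s. ATP was quantified by internal standard addition. Squalamine served as positive control.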

[24] = system: Escherichia coli; assay: Potentiation of nalidixic acid-induced antibacterial activity against Escherichia coli ATCC 25922 assessed as concentration required to restore 2 ug/ml nalidixic acid activity measured after 18 hrs; type: functional
[25] = system: Pseudomonas aeruginosa; assay: Potentiation of erythromycin-induced antibacterial activity against Pseudomonas aeruginosa ATCC 27853 assessed as concentration required to restore 2 ug/ml erythromycin activity measured after 18 hrs; type: functional
[26] = system: Staphylococcus aureus; assay: Disruption of membrane integrity in Staphylococcus aureus assessed as increase in extracellular ATP level by luciferin-luciferase reagent based luminescence assay; type: functional, organism-based; in short: as §6
[27] = system: Klebsiella pneumoniae; assay: Potentiation of nalidixic acid-induced antibacterial activity against Klebsiella pneumoniae ATCC 13443 assessed as concentration required to restore 2 ug/ml nalidixic acid activity measured after 18 hrs; type: functional
[28] = system: Acinetobacter baumannii; assay: Antibacterial activity against Acinetobacter baumannii AYE assessed as growth inhibition; type: functional
[29] = system: Klebsiella pneumoniae; assay: Antibacterial activity against Klebsiella pneumoniae ATCC 13443 assessed as growth inhibition; type: functional

SMILES | MIC [1] [µM] | MIC [2] [µM] | MIC [5] [µM] | MIC [6] [µM] | MIC [7] [µM] | MIC [8] [µM] | MIC [11] [µM] | MIC [28] [µM] | MIC [29] [µM] | hemolysis at 1 h, 50 µM [4] [%] | IC50 [9] [µM] | CC50 at 20 h [10] [µM] | Activity [12] [µM] | also measured
CCn1cc(C(=O)O)c(=O)c2ccc(C)nc21 [NALIDIXIC ACID] | – | – | > 200 | > 200 | – | – | – | > 200 | 100 (≈ 23.2 µg/mL) | – | – | – | – | –
CC[C@H]1OC(=O)[C@H](C)[C@@H](O[C@H]2C[C@@](C)(OC)[C@@H](O)[C@H](C)O2)[C@H](C)[C@@H](O[C@@H]2O[C@H](C)C[C@H](N(C)C)[C@H]2O)[C@](C)(O)C[C@@H](C)C(=O)[C@H](C)[C@@H](O)[C@]1(C)O [ERYTHROMYCIN] | – | – | > 200 | > 200 | – | – | – | 200 (≈ 147 µg/mL) | > 200 | – | – | – | – | –
C[C@H]1c2cccc(O)c2C(=O)C2=C(O)[C@]3(O)C(=O)C(C(N)=O)=C(O)[C@@H](N(C)C)[C@@H]3[C@@H](O)[C@@H]21 [DOXYCYCLINE] | – | – | 25 (≈ 11.1 µg/mL) | 90 (≈ 40 µg/mL) | – | – | – | 12.5 (≈ 5.56 µg/mL) | 25 (≈ 11.1 µg/mL) | – | – | – | – | –

More lines, main results first:

MIC [1] [µM] | MIC [2] [µM] | MIC [5] [µM] | MIC [6] [µM] | MIC [7] [µM] | MIC [8] [µM] | MIC [11] [µM] | MIC [28] [µM] | MIC [29] [µM] | SMILES | hemolysis at 1 h, 50 µM [4] [%] | IC50 [9] [µM] | CC50 at 20 h [10] [µM] | Activity [12] [µM] | also measured
25 | > 29.4 | 50 | 100 | > 29.4 | 3.65 | > 29.4 | – | – | O=C(NCCCNCCCCNCCCNC(=O)C(=O)c1c[nH]c2cc(Br)c(Br)cc12)C(=O)c1c[nH]c2cc(Br)c(Br)cc12.O=C(O)C(F)(F)F.O=C(O)C(F)(F)F | 88.7 | 6.03 | 1.62 | 25 | HC50 at 1 h [3]: 17 µM
3.12 | > 34.4 | 25 | 50 | 34.4 | 2.2 | > 34.4 | – | – | O=C(NCCCNCCCCNCCCNC(=O)C(=O)c1c[nH]c2ccc(Br)cc12)C(=O)c1c[nH]c2ccc(Br)cc12.O=C(O)C(F)(F)F.O=C(O)C(F)(F)F | 34.7 | 19.8 | 14.1 | 3.125 to 6.25 | MIC [13]: 3.12 µM; Activity [14]: >200 µM; Activity [15]: Dose-dependent effect; Activity [16]: Dose-dependent effect; Activity [17]: 100 µM; Activity [18]: 6.72 µM; Activity [19]: 26.9 µM; Activity [20]: Dose-dependent effect; Activity [21]: 13.4 µM; Activity [22]: 1.68 µM; Activity [23]: Dose-dependent effect; Activity [24]: 100 µM; Activity [25]: >200 µM; Activity [26]: Dose-dependent effect; Activity [27]: 12.5 µM

Source: ChEMBL document CHEMBL4311975, “Exploration of the antibiotic potentiating activity of indolglyoxylpolyamines” (Eur J Med Chem, 2019)
